Measurements of several laboratories.
Each line is one published result; the experiments were not run side by side.
rep main protease: Replicase polyprotein 1ab, main protease (rep, Severe acute respiratory syndrome coronavirus 2, UniProt P0DTD1)
rep methyltransferase: Replicase polyprotein 1ab, methyltransferase (rep, Severe acute respiratory syndrome coronavirus 2, UniProt P0DTD1)

SMILES | target | test | endpoint | result
CN1Cc2ccccc2[C@@H]2c3cccc4[nH]cc(c34)C[C@H]21 | rep main protease | enzyme activity, inhibitor | IC50 | > 20 µM
CCOC(=O)c1c(NC(=O)c2cc3ccccc3o2)sc(C)c1C | rep methyltransferase | enzyme activity, inhibitor | IC50 | 27.9 µM
CSc1ccc(N(Cc2cc(Cl)cs2)C(=O)Cc2cncc3ccccc23)cc1 | rep main protease | binding, MST | Kd | 1.4 µM
N=C(N)NN=C1C=CC(=NNC(N)=S)C=C1 | rep main protease | enzyme activity, inhibitor | IC50 | 9.3 µM
[H]/N=C(\N/C(=N/[H])NCCCCCCNC(=N)NC(=N)Nc1ccc(Cl)cc1)Nc1ccc(Cl)cc1 | rep methyltransferase | enzyme activity, inhibitor | IC50 | 43.7 µM
COc1cc(-c2ccc(/N=N/c3ccc4c(S(=O)(=O)O)cc(S(=O)(=O)O)c(N)c4c3O)c(OC)c2)ccc1/N=N/c1ccc2c(S(=O)(=O)O)cc(S(=O)(=O)O)c(N)c2c1O | rep main protease | enzyme activity, inhibitor | IC50 | 9.82 µM
O=c1oc2cc(O)ccc2c2ccccc12 | rep main protease | binding, SPR | Kd | 52.7 µM
COC(=O)c1c(NC(=O)c2cc3ccccc3o2)sc(C)c1C | rep methyltransferase | enzyme activity, inhibitor | IC50 | 22.8 µM
COc1ccc(N(Cc2cc(Cl)cs2)C(=O)Cc2cncc3ccccc23)cc1 | rep main protease | binding, MST | Kd | 1.5 µM
